Reference: ChEMBL document CHEMBL1137561 (J Med Chem, 2007)
pEC50, pKi: −log10 of the molar value.

Columns and labels:
[1] = tested on: Human immunodeficiency virus 1; assay: Resistance index, ratio of Ki for HIV1 reverse transcriptase Y181I mutant to Ki for wild type HIV1 3B reverse transcriptase
Procedure, shortened: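 Initial velocities came from radioactive nucleotide incorporation into poly(rA)/oligo(dT) 10:1, sampled every 2 min. Inhibitor spanned 0.2–5 Ki, with Lineweaver-Burk and Dixon plots. Fold-resistance is Ki mutant / Ki wild type.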

[2] = Resistance index, Ratio of EC50 for drug-resistant HIV1 with RT K103N mutation in MT4 cells to EC50 for HIV1 NL43 in MT4 cells
[3] = target: Human immunodeficiency virus type 1 reverse transcriptase (Human immunodeficiency virus 1, UniProt Q72547, Y188L); assay: Inhibition of HIV1 reverse transcriptase Y188L mutant
[4] = Selectivity index, ratio of CC50 for MT4 cells to EC50 for HIV1 NL43 infected MT4 cells; format: functional
[5] = target: Human immunodeficiency virus type 1 reverse transcriptase (Human immunodeficiency virus 1, UniProt Q72547); assay: Inhibition of wild type HIV1 3B reverse transcriptase
[6] = tested on: Human immunodeficiency virus 1; assay: Antiviral activity against HIV1 with reverse transcriptase Y188L mutation in MT4 cells assessed as inhibition of viral induced cytopathic effect by MTT method; format: functional, organism-based; settings: Human immunodeficiency virus 1, MT4
Procedure, shortened: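 MT-4 cells infected with the HIV-1 NNRTI-resistant mutant strain. Viable cells scored at day 5 post-infection by the MTT tetrazolium colorimetric method. Values are means ± SD from at least two experiments.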

[7] = target: Human immunodeficiency virus type 1 reverse transcriptase (Human immunodeficiency virus 1, UniProt Q72547, K103N); assay: Inhibition of HIV1 reverse transcriptase K103N mutant
[8] = Inhibition of HIV1 reverse transcriptase Y1811 mutant; design: species or system Human immunodeficiency virus 1
Procedure, shortened: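 Recombinant HIV-1 RT Y181I mutant, purified to >95%, 10 min preincubation with inhibitor. Radioactive nucleotide incorporation into poly(rA)/oligo(dT) 10:1 was followed at varied nucleotide substrate levels, sampling every 2 min for initial velocities. Inhibitor spanned 0.2–5 Ki. Ki came from Lineweaver-Burk and Dixon plots. Means ± SD of at least three experiments.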

[9] = tested on: Human immunodeficiency virus 1; assay: Antiviral activity against HIV1 with reverse transcriptase Y181C mutation in MT4 cells assessed as inhibition of viral induced cytopathic effect by MTT method; format: functional, organism-based; settings: Human immunodeficiency virus 1, MT4
Procedure, shortened: (§1)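 MT-4 cells infected with the HIV-1 NNRTI-resistant mutant strain. Viable cells scored at day 5 post-infection by the MTT tetrazolium colorimetric method. […] Values are means ± SD from at least two experiments.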

[10] = target: Human immunodeficiency virus type 1 reverse transcriptase (Human immunodeficiency virus 1, UniProt Q72547, L100I); assay: Inhibition of HIV1 reverse transcriptase L100I mutant
[11] = target: Human immunodeficiency virus type 1 reverse transcriptase (Human immunodeficiency virus 1, UniProt Q72547, V106A); assay: Inhibition of HIV1 reverse transcriptase V106A mutant
[12] = tested on: Human immunodeficiency virus 1; assay: Antiviral activity against HIV1 with reverse transcriptase K103N mutation in MT4 cells assessed as inhibition of viral induced cytopathic effect by MTT method; format: functional, organism-based; settings: Human immunodeficiency virus 1, MT4; procedure, shortened: as §1
[13] = tested on: Human immunodeficiency virus 1; assay: Antiviral activity against HIV1 NL43 in MT4 cells assessed as inhibition of viral induced cytopathic effect after 5 days by MTT method; settings: Human immunodeficiency virus 1, NL43, MT4, 120 h
[14] = Resistance index, Ratio of EC50 for drug-resistant HIV1 with RT IRLL98 mutation in MT4 cells to EC50 for HIV1 NL43 in MT4 cells
[15] = Cytotoxicity against MT4 cells after 4 days by MTT method; format: cell-based; settings: human
Procedure, shortened: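 Mock-infected (noninfected) MT-4 cells, run in parallel with the antiviral test. Viable cells read by the MTT tetrazolium colorimetric method. […] Means ± SD from at least two experiments. The top concentration was limited where compounds precipitated in the culture medium.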

[16] = Resistance index, Ratio of EC50 for drug-resistant HIV1 with RT Y181C mutation in MT4 cells to EC50 for HIV1 NL43 in MT4 cells
[17] = tested on: Human immunodeficiency virus 1; assay: Antiviral activity against HIV1 with reverse transcriptase IRLL98 mutation in MT4 cells assessed as inhibition of viral induced cytopathic effect by MTT method; format: functional, organism-based
[18] = tested on: Human immunodeficiency virus 1; assay: Antiviral activity against HIV1 NL43 in MT4 cells assessed as inhibition of viral induced cytopathic effect after 4 days by MTT method; format: functional, organism-based
[19] = target: Human immunodeficiency virus type 1 reverse transcriptase (Human immunodeficiency virus 1, UniProt Q72547, V179D); assay: Inhibition of HIV1 reverse transcriptase V179D mutant
[20] = Resistance index, Ratio of EC50 for drug-resistant HIV1 with RT Y188L mutation in MT4 cells to EC50 for HIV1 NL43 in MT4 cells
[21] = Human immunodeficiency virus 1, MT4

SMILES	Ratio Ki [1]	Ratio EC50 [2]	pKi [3]	Ratio CC50/EC50 [4]	pKi [5]	pEC50 [6]	pKi [7]	pKi [8]	pEC50 [9]	pKi [10]	pKi [11]	pEC50 [12]	pEC50 [13]	Ratio EC50 [14]	CC50 at 96 h [15] [nM]	Ratio EC50 [16]	pEC50 [17, 21]	pKi [19]	Ratio EC50 [20]	other results
CCCNc1nc(C(C)c2c(F)cccc2F)c(C)c(=O)[nH]1 (configuration not stated)	125	125	5.51	11667	7.40	< 5.00	6.33	5.30	7.22	6.51	7.40	6.43	8.52	30	35000	20	7.05			
Cc1c(C(C)c2c(F)cccc2F)nc(N2CCSCC2)[nH]c1=O (configuration not stated)		413	5.40	>23667	7.22	6.07	5.00	< 4.70	7.52	5.30	7.52	5.91		20	> 71000	10		7.70	287	pEC50 [18]: 8.52; pEC50 ([17]; mt4): 7.22
O=c1cc(Cc2c(F)cccc2F)nc(N2CCSCC2)[nH]1	2		6.00	>2200	6.70	< 5.00	5.82	6.40	< 5.00	5.00	6.30	< 5.00	7.46		> 77000		< 5.00	5.30		
Cc1c(C(C)c2c(F)cccc2F)nc(SC2CCCC2)[nH]c1=O (configuration not stated)	180	225	5.85	>3000	8.30	< 5.52	7.52	6.05	7.01	6.52	6.30	6.65	9.00	120	> 3000	97	6.92	6.60		
CCN(C)c1nc(C(C)c2c(F)cccc2F)c(C)c(=O)[nH]1 (configuration not stated)	250	67	5.40	270000	7.40	7.52	6.30	5.00	8.70	5.60	7.70	7.70	9.52	10	81000	7	8.52	7.70	100	
CCc1c(C(C)c2c(F)cccc2F)nc(N(C)C)[nH]c1=O (configuration not stated)	100	125	5.00	>40500	7.30	6.26	5.70	5.30	7.00	5.40	7.22	6.60	8.70	440	> 81000	50	6.06	7.52	275	
Cc1c(C(C)c2c(F)cccc2F)nc(N(C)C(C)C)[nH]c1=O (configuration not stated)	21	12	5.92	>162000	7.40	7.40	7.10	6.07	9.15	5.00	7.52	8.22	9.30	2	> 81000	1.4	9.00		80	
CCCN(C)c1nc(C(C)c2c(F)cccc2F)c(C)c(=O)[nH]1 (configuration not stated)	42	17	5.84	>130000	7.52	7.52	6.77	5.90	9.22	6.74	7.70	8.00	9.22	1.7	> 78000	1	9.00		50	
Cc1c(C(C)c2c(F)cccc2F)nc(N(C)C)[nH]c1=O (configuration not stated)	40	167	6.30	>56667	7.00	7.30	6.30	5.40	7.85	6.00	7.00	7.30	9.52	17	> 17000	47	8.30	5.70	167	
CN(C)c1nc(Cc2c(F)cccc2F)cc(=O)[nH]1	37		4.52	>4087	7.10	< 5.00	5.52		5.44	5.00	6.30	< 5.00	7.64	87	> 94000	156	5.70	5.30		
